In ChEMBL document CHEMBL3739417, “Synthesis and biological evaluation of novel 4,5-disubstituted 2H-1,2,3-triazoles as cis-constrained analogues of combretastatin A-4” (2015):

Experiments:
Format in all cases: functional
[1] = Growth inhibition of human SNB75 cells after 48 hrs by sulforhodamine B assay; conditions: SNB-75, 48 h
Method in brief: (§1)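 NCI-60 panel screen by SRB assay (Rubinstein method). Percentage growth taken from optical density of SRB colour, read before and 48 hrs after exposure to compound or vehicle control. All analogues first screened at 10^-5 M. Analogues giving 60% growth inhibition at that level in at least eight lines then went to a five-concentration dose-response study.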

A549 = test: Growth inhibition of human A549/ATCC cells after 48 hrs by sulforhodamine B assay; conditions: A549, 48 h; method in brief: as §1
NCI-H460 = test: Growth inhibition of human NCI-H460 cells after 48 hrs by sulforhodamine B assay; conditions: NCI-H460, 48 h; method in brief: as §1
MDA-MB-231 = test: Growth inhibition of human MDA-MB-231 cells after 48 hrs by sulforhodamine B assay; conditions: MDA-MB-231, 48 h; method in brief: as §1
[2] = Growth inhibition of human SKOV3 cells after 48 hrs by sulforhodamine B assay; conditions: SK-OV-3, 48 h; method in brief: as §1
MDA-MB-435 = test: Growth inhibition of human MDA-MB-435 cells after 48 hrs by sulforhodamine B assay; conditions: MDA-MB-435, 48 h
Method in brief: (§2)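 NCI-60 sulforhodamine B screen. Compounds were first tested at a single dose of 10⁻⁵ M; hits, defined as ≥60% growth inhibition in at least eight lines, went on to a five-concentration dose–response. SRB optical density was read before and 48 h after exposure to compound or vehicle. Percentage growth was calculated from OD.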

[3] = Growth inhibition of human UO31 cells after 48 hrs by sulforhodamine B assay; conditions: UO-31, 48 h; method in brief: as §1
[4] = Growth inhibition of human IGROV1 cells after 48 hrs by sulforhodamine B assay; conditions: IGROV-1, 48 h; method in brief: as §1
MDA-MB-468 = test: Growth inhibition of human MDA-MB-468 cells after 48 hrs by sulforhodamine B assay; conditions: MDA-MB-468, 48 h; method in brief: as §1
MCF7 = test: Growth inhibition of human MCF7 cells after 48 hrs by sulforhodamine B assay; conditions: MCF7, 48 h; method in brief: as §1
K562 = test: Growth inhibition of human K562 cells after 48 hrs by sulforhodamine B assay; conditions: K562, 48 h; method in brief: as §1
SR = test: Growth inhibition of human SR cells after 48 hrs by sulforhodamine B assay; method in brief: as §1
[5] = Growth inhibition of human NCI-ADR-RES cells after 48 hrs by sulforhodamine B assay; method in brief: as §1
[6] = Growth inhibition of human SF295 cells after 48 hrs by sulforhodamine B assay; conditions: SF-295, 48 h; method in brief: as §1
ACHN = test: Growth inhibition of human ACHN cells after 48 hrs by sulforhodamine B assay; method in brief: as §1
[7] = Growth inhibition of human HCT116 cells after 48 hrs by sulforhodamine B assay; conditions: HCT-116, 48 h; method in brief: as §1
[8] = Growth inhibition of human SF268 cells after 48 hrs by sulforhodamine B assay; conditions: SF-268, 48 h; method in brief: as §1
SK-MEL-2 = test: Growth inhibition of human SK-MEL-2 cells after 48 hrs by sulforhodamine B assay; conditions: SK-MEL-2, 48 h; method in brief: as §1
[9] = Growth inhibition of human MOLT4 cells after 48 hrs by sulforhodamine B assay; conditions: MOLT-4, 48 h; method in brief: as §1
CCRF-CEM = test: Growth inhibition of human CCRF-CEM cells after 48 hrs by sulforhodamine B assay; method in brief: as §1
[10] = Growth inhibition of human RPMI8226 cells after 48 hrs by sulforhodamine B assay; conditions: RPMI-8226, 48 h; method in brief: as §1
[11] = Growth inhibition of human HCT15 cells after 48 hrs by sulforhodamine B assay; conditions: HCT-15, 48 h; method in brief: as §1
SK-MEL-5 = test: Growth inhibition of human SK-MEL-5 cells after 48 hrs by sulforhodamine B assay; conditions: SK-MEL-5, 48 h; method in brief: as §1
[12] = Growth inhibition of human HOP92 cells after 48 hrs by sulforhodamine B assay; conditions: HOP-92, 48 h; method in brief: as §1
CAKI-1 = test: Growth inhibition of human CAKI-1 cells after 48 hrs by sulforhodamine B assay; conditions: CAKI-1, 48 h; method in brief: as §1
KM12 = test: Growth inhibition of human KM12 cells after 48 hrs by sulforhodamine B assay; conditions: KM12, 48 h; method in brief: as §1
[13] = Growth inhibition of human SW620 cells after 48 hrs by sulforhodamine B assay; conditions: SW-620, 48 h; method in brief: as §1
U-251 = test: Growth inhibition of human U251 cells after 48 hrs by sulforhodamine B assay; conditions: U-251, 48 h; method in brief: as §1
[14] = Growth inhibition of human HCC2998 cells after 48 hrs by sulforhodamine B assay; conditions: HCC 2998, 48 h; method in brief: as §1
[15] = Growth inhibition of human PC3 cells after 48 hrs by sulforhodamine B assay; conditions: PC-3, 48 h; method in brief: as §1
[16] = Growth inhibition of human DU145 cells after 48 hrs by sulforhodamine B assay; conditions: DU-145, 48 h; method in brief: as §1
[17] = Growth inhibition of human LOXIMVI cells after 48 hrs by sulforhodamine B assay; conditions: LOX IMVI; method in brief: as §1
[18] = Growth inhibition of human HOP62 cells after 48 hrs by sulforhodamine B assay; conditions: HOP-62, 48 h; method in brief: as §1
A498 = test: Growth inhibition of human A498 cells after 48 hrs by sulforhodamine B assay; conditions: A498, 48 h; method in brief: as §2
HT-29 = test: Growth inhibition of human HT-29 cells after 48 hrs by sulforhodamine B assay; conditions: HT-29, 48 h; method in brief: as §1
NCI-H23 = test: Growth inhibition of human NCI-H23 cells after 48 hrs by sulforhodamine B assay; conditions: NCI-H23, 48 h; method in brief: as §1
[19] = Growth inhibition of human OVCAR3 cells after 48 hrs by sulforhodamine B assay; conditions: OVCAR-3, 48 h; method in brief: as §2
[20] = read-out: LD50 (the source's name)

## COc1ccc(-c2nn[nH]c2-c2cc(OC)c(OC)c(OC)c2)cc1
[1]
  GI50: < 10 nM
[1]; [20]
  CC50: > 100000 nM
A549
  GI50: < 10 nM
A549; [20]
  CC50: > 100000 nM
NCI-H460
  GI50: < 10 nM
NCI-H460; [20]
  CC50: > 100000 nM
MDA-MB-231
  GI50: < 10 nM
MDA-MB-231; [20]
  CC50: > 100000 nM
[2]
  GI50: < 10 nM
[2]; read-out: LD50
  LC50 (concentration killing 50% of cells): > 100000 nM
MDA-MB-435
  GI50: < 10 nM
  TGI: < 10 nM
MDA-MB-435; read-out: LD50
  LC50 (concentration killing 50% of cells): > 100000 nM
[3]
  GI50: < 10 nM
[3]; read-out: LD50
  LC50 (concentration killing 50% of cells): > 100000 nM
[4]
  GI50: < 10 nM
[4]; [20]
  CC50: > 100000 nM
MDA-MB-468
  GI50: < 10 nM
MDA-MB-468; [20]
  CC50: > 100000 nM
MCF7
  GI50: < 10 nM
MCF7; [20]
  CC50: > 100000 nM
K562
  GI50: < 10 nM
K562; [20]
  CC50: > 100000 nM
SR
  GI50: < 10 nM
SR; read-out: LD50
  LC50 (concentration giving 50% net cell kill): > 100000 nM
[5]
  GI50: < 10 nM
[5]; [20]
  CC50: > 100000 nM
[6]
  GI50: < 10 nM
[6]; [20]
  CC50: > 100000 nM
ACHN
  GI50: < 10 nM
ACHN; [20]
  CC50: > 100000 nM
[7]
  GI50: < 10 nM
[7]; [20]
  CC50: > 100000 nM
[8]
  GI50: < 10 nM
[8]; [20]
  CC50: > 100000 nM
SK-MEL-2
  GI50: < 10 nM
SK-MEL-2; [20]
  CC50: > 100000 nM
[9]
  GI50: 12 nM
[9]; [20]
  CC50: > 100000 nM
CCRF-CEM
  GI50: < 10 nM
CCRF-CEM; read-out: LD50
  LC50 (concentration killing 50% of cells): > 100000 nM
[10]
  GI50: < 10 nM
[10]; [20]
  CC50: > 100000 nM
[11]
  GI50: < 10 nM
[11]; [20]
  CC50: > 100000 nM
SK-MEL-5
  GI50: < 10 nM
SK-MEL-5; [20]
  CC50: > 100000 nM
[12]
  GI50: < 10 nM
[12]; [20]
  CC50: > 100000 nM
CAKI-1
  GI50: < 10 nM
CAKI-1; [20]
  CC50: > 100000 nM
KM12
  GI50: < 10 nM
KM12; read-out: LD50
  LC50 (concentration killing 50% of cells): > 100000 nM
[13]
  GI50: < 10 nM
  LD50 (concentration killing 50% of cells): > 100 µM
U-251
  GI50: < 10 nM
U-251; [20]
  CC50: > 100000 nM
[14]
  GI50: 24 nM
[14]; [20]
  CC50: > 100000 nM
[15]
  GI50: < 10 nM
[15]; [20]
  CC50: > 100000 nM
[16]
  GI50: < 10 nM
[16]; [20]
  CC50: > 100000 nM
[17]
  GI50: < 10 nM
[17]; [20]
  CC50: > 100000 nM
[18]
  GI50: < 10 nM
[18]; read-out: LD50
  LC50 (concentration killing 50% of cells): > 100000 nM
A498
  GI50: < 10 nM
  TGI: < 10 nM
A498; read-out: LD50
  LC50 (50% net cell kill): > 100000 nM
HT-29
  GI50: < 10 nM
HT-29; read-out: LD50
  LC50 (concentration killing 50% of cells): > 100000 nM
NCI-H23
  GI50: < 10 nM
NCI-H23; read-out: LD50
  LC50 (concentration giving 50% cell kill): > 100000 nM
[19]
  GI50: < 10 nM
  TGI: < 10 nM
[19]; read-out: LD50
  LC50 (concentration giving 50% net cell kill): > 100000 nM
